{
  "source": "ChEMBL document CHEMBL4765399",
  "about": "“Design, synthesis, and biological evaluation of 5-((8-methoxy-2-methylquinolin-4-yl)amino)-1H-indole-2-carbohydrazide derivatives as novel Nur77 modulators” (Eur J Med Chem, 2020)",
  "key": {"[1]": {"system": "HepG2", "assay": "Upregulation of Nur77 expression in human HepG2 cells at 2 uM incubated for 6 hrs by Western blot analysis", "type": "functional, cell-based", "outline": "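HepG2, QGY-7703 and SMMC-7721 cells treated with the indicated concentrations for 6 h. HepG2 also given 2.0 µM over a time course. Lysis in RIPA with protease and phosphatase inhibitors; 40-80 µg protein by SDS-PAGE, nitrocellulose transfer. Membranes blocked with 5% milk, primary antibody overnight, HRP secondary, chemiluminescence. GAPDH as loading control.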"}, "[2]": {"system": "HepG2", "assay": "Upregulation of RXRalpha expression in human HepG2 cells at 2 uM incubated for 2 to 12 hrs by Western blot analysis", "type": "functional, cell-based", "conditions": "time 2-12 hrs", "outline": "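HepG2 cells given 2.0 µM for the indicated times. RXRα, RARγ and Nur77 detected by western blot: RIPA lysis with protease and phosphatase inhibitors, 40-80 µg protein by SDS-PAGE, nitrocellulose, 5% milk block, primary antibody overnight, HRP secondary, chemiluminescence read-out.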"}, "[3]": {"system": "HepG2", "assay": "Antiproliferative activity against human HepG2 cells assessed as reduction in cell viability at 2 uM by MTT assay", "type": "functional, cell-based", "conditions": "time 12-48 hrs, TDE = time-dependent effect", "outline": "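Cells treated with 2.0 µM over a time course; viability read by MTT. HepG2, SMMC-7721 kept in DMEM, QGY-7703 in RPMI 1640, with 10% FBS at 37 °C and 5% CO2.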"}, "[4]": {"system": "HepG2", "assay": "Induction of morphological changes in human HepG2 cells assessed as cell shrinkage at 1 to 2 uM incubated for 6 to 12 hrs by phase contrast microscopic analysis", "type": "functional, cell-based", "conditions": "dose 1-2 µM, time 6-12 hrs", "outline": "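HepG2 cells given graded concentrations; morphology monitored at set time points by phase-contrast optical microscopy.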"}, "[5]": {"system": "QGY-7703", "assay": "Induction of apoptosis in human QGY-7703 cells assessed as increase in cleaved PARP level at 0.5 to 2 uM incubated for 12 hrs by Western blot analysis", "type": "functional, cell-based", "conditions": "dose 0.5-2 µM", "outline": "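QGY-7703 (RPMI 1640, 10% FBS) and SMMC-7721 (DMEM) cells at 37 °C, 5% CO2, treated with graded concentrations for 12 h. RIPA lysates (40-80 µg protein) run on SDS-PAGE, transferred to nitrocellulose, immunoblotted for cleaved PARP; chemiluminescence read-out.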"}, "[6]": {"system": "HepG2", "assay": "Induction of autophagy in human HepG2 cells assessed as increase in GFP-LC3 puncta formation at 2 uM after 6 hrs by fluorescence microscopic method", "type": "functional, cell-based", "outline": "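HepG2, or HepG2 and shNur77 HepG2, transfected with GFP-LC3, then given vehicle or 2.0 µM for 6 h; GFP-LC3 puncta visualised by fluorescence microscopy alongside phase-contrast images.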"}, "[7]": {"system": "SMMC-7721", "assay": "Induction of endoplasmic reticulum stress in human SMMC-7721 cells assessed as increase in CHOP protein expression incubated for 12 hrs by Western blot analysis", "type": "functional, cell-based", "conditions": "dose 0.5-2 µM", "outline": "(§1)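 HepG2, QGY-7703 and SMMC-7721 treated with graded concentrations for 12 h. Lysed in RIPA with inhibitors; 40-80 µg protein separated by SDS-PAGE, blotted to nitrocellulose, blocked 1 h in 5% milk, primary antibodies overnight (LC3, Beclin1, Bip, CHOP, TRB3), HRP secondaries, chemiluminescence.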"}, "[8]": {"system": "HepG2", "assay": "Induction of endoplasmic reticulum stress in human HepG2 cells assessed as increase in TRB3 protein expression incubated for 12 hrs by Western blot analysis", "type": "functional, cell-based", "conditions": "dose 0.5-2 µM", "outline": "as §1"}, "[9]": {"system": "HepG2", "assay": "Induction of endoplasmic reticulum stress in Nur77 […] human HepG2 cells assessed as bip protein expression at 2 uM incubated for 6 to 12 hrs by Western blot analysis", "type": "functional, cell-based", "conditions": "time 6-12 hrs", "outline": "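HepG2 and shNur77 HepG2 exposed to DMSO or 2.0 µM for 6 and 12 h; lysates immunoblotted for TRB3, Bip, CHOP and Nur77 (SDS-PAGE, nitrocellulose, overnight primary antibodies, HRP secondary, chemiluminescence).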"}, "[10]": {"system": "HepG2", "assay": "Induction of endoplasmic reticulum stress in human HepG2 cells assessed as increase in TRB3 expression at 2 uM measured after 1 to 4 hrs by Western blot analysis", "type": "functional, cell-based", "conditions": "time 1-4 hrs", "outline": "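HepG2 exposed to 2.0 µM over a time course; Nur77, Bip, p-EIF2a, TRB3 and LC3 levels followed by Western blot of RIPA lysates.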"}, "[11]": {"system": "HepG2", "assay": "Antitumor activity against human HepG2 cells xenografted in BALB/c mouse assessed as induction of ER stress by measuring increase in CHOP level in tumor tissue at 10 to 20 mg/kg/day, ip administered for 15 days by immunohistochemical analysis", "type": "functional, organism-based", "conditions": "dose 10-20 mg/kg/day, time 15.0 day", "outline": "(§2)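 HepG2 cells (5×10^6) injected subcutaneously into flanks of 4-week-old male Balb/c nude mice. At about 100 mm³, 15 mice were randomized to vehicle, 10 or 20 mg/kg i.p. once daily for 15 days. Tumors were then excised for immunostaining of paraffin sections (5 μm) or for western blot.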"}, "[12]": {"system": "HepG2", "assay": "Antitumor activity against human HepG2 cells xenografted in BALB/c mouse assessed as induction of ER stress by measuring increase in bip level in tumor tissue at 10 to 20 mg/kg/day, ip administered for 15 days by immunohistochemical analysis", "type": "functional, organism-based", "conditions": "dose 10-20 mg/kg/day, time 15.0 day", "outline": "as §2"}, "[13]": {"target": "Nuclear receptor subfamily 4immunitygroup A member 1 (Homo sapiens, UniProt P22736)", "sequence (P22736 whole entry)": "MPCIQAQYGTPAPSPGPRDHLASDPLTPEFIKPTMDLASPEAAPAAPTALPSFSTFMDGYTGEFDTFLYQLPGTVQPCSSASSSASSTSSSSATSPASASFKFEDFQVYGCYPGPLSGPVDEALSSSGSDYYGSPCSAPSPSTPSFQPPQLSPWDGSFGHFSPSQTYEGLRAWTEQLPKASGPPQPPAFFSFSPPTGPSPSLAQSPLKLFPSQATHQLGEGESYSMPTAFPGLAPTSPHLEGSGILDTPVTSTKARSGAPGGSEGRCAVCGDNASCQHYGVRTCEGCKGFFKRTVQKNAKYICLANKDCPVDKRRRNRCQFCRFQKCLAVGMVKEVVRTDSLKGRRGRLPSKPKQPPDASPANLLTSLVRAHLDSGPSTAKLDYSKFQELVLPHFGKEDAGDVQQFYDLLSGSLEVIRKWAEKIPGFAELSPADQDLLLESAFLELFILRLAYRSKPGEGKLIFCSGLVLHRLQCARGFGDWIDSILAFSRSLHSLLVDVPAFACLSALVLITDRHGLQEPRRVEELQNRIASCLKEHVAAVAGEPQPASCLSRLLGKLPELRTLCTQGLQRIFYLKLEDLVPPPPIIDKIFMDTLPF", "assay": "Modulation of Nur77 in human HepG2 cells assessed as induction of Nur77 translocation into cytoplasm from nucleus by measuring decrease in protein expression in nucleus at 2 uM by western blot analysis", "type": "subcellular", "conditions": "filed as modulator, time 1-8 hrs, TDE = time-dependent effect", "outline": "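HepG2 given 2.0 µM for set times; cells swollen 10 min on ice in HEPES/NaCl/EDTA/CaCl2/MgCl2 buffer, 0.1% NP40 added, spun 15000 rpm 3 min at 4 °C giving cytoplasmic supernatant; pellet extracted in RIPA. Fractions blotted for Nur77, with PARP (nuclear) and tubulin (cytoplasmic) as loading controls.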"}, "[14]": {"system": "HepG2", "assay": "Induction of apoptosis in human HepG2 cells assessed as early apoptotic cells at 1 uM incubated for 12 hrs by Annexin V-FITC/PI staining based flow cytometry (reference value: 3.99%)", "type": "functional"}, "[15]": {"system": "HepG2", "assay": "Induction of apoptosis in human HepG2 cells assessed as necrotic cells at 1 uM incubated for 12 hrs by Annexin V-FITC/PI staining based flow cytometry (reference value: 0.068%)", "type": "functional"}, "[16]": {"system": "HepG2", "assay": "Induction of apoptosis in human HepG2 cells assessed as necrotic cells at 2 uM incubated for 12 hrs by Annexin V-FITC/PI staining based flow cytometry (reference value: 0.068 to 0.23%)", "type": "functional"}, "[17]": {"system": "HepG2", "assay": "Disruption of mitochondrial membrane potential in human HepG2 cells transfected with shNur77 assessed as green fluorescence intensity at 2 uM incubated for 12 hrs by JC-1 staining based flow cytometry (reference value: 44890 units)", "type": "functional"}, "[18]": {"system": "HepG2", "assay": "Induction of apoptosis in human HepG2 cells assessed as increase in cleaved PARP level pretreated with nuclear export inhibitor, LMB followed by incubation with compound for 12 hrs by western blot analysis", "type": "functional, cell-based"}, "[19]": {"system": "HepG2", "assay": "Induction of apoptosis in human HepG2 cells assessed as increase in PARP cleavage at 2 uM measured after 12 hrs by Western blot analysis"}},
  "note": "Activity calls are given as the source filed them. The calls are words filed in the database; no cut-off is given here.",
  "data": [
    {"smiles": "COc1cccc2c(Nc3ccc4[nH]c(C(=O)N/N=C/c5ccc(SC)cc5)cc4c3)cc(C)nc12", "values": [
      {"measurement": "Activity", "setting": "[1]", "value": "Active"},
      {"measurement": "Activity", "setting": "[2]", "value": "inactive"},
      {"measurement": "Activity", "setting": "[3]", "value": "Tde"},
      {"measurement": "Activity", "setting": "[4]", "value": "Active"},
      {"measurement": "Activity", "setting": "[5]", "value": "Dose-dependent effect"},
      {"measurement": "Activity", "setting": "[6]", "value": "Active"},
      {"measurement": "Activity", "setting": "[7]", "value": "Dose-dependent effect"},
      {"measurement": "Activity", "setting": "[8]", "value": "Dose-dependent effect"},
      {"measurement": "Activity", "setting": "[9]", "value": "inactive"},
      {"measurement": "Activity", "setting": "[10]", "value": "Active"},
      {"measurement": "Activity", "setting": "[11]", "value": "Active"},
      {"measurement": "Activity", "setting": "[12]", "value": "Active"},
      {"measurement": "Activity", "setting": "[13]", "value": "Tde"},
      {"measurement": "Activity", "setting": "[14]", "value": 18.5, "unit": "%"},
      {"measurement": "Activity", "setting": "[15]", "value": 0.41, "unit": "%"},
      {"measurement": "Activity", "setting": "[16]", "value": 0, "unit": "%"},
      {"measurement": "Activity", "setting": "[17]", "value": 52452, "unit": "U"},
      {"measurement": "Activity", "setting": "[18]", "value": "inactive"},
      {"measurement": "Activity", "setting": "[19]", "value": "Active"}
    ]}
  ]
}
